{"data": "Results of several laboratories", "target": "Protein kinase C iota type (PRKCI, Homo sapiens, UniProt P41743)", "Residues used in one study (P41743 1-596)": "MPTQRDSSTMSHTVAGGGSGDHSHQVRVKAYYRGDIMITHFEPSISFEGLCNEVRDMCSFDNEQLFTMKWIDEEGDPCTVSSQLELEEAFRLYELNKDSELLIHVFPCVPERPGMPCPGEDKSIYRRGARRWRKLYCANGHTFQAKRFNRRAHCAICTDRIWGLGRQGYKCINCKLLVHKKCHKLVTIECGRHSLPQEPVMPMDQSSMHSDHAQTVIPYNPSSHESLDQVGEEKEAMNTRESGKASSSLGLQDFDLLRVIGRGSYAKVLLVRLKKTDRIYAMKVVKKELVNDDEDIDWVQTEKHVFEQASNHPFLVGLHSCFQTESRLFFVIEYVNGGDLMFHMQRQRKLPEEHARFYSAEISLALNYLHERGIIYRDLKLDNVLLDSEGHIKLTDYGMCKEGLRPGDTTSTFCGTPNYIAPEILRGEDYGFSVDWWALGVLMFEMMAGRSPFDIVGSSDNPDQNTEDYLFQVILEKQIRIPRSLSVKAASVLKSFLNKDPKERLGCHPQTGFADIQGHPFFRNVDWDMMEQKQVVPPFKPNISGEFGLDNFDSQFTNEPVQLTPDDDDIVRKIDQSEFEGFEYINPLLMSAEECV", "note": "Each line is one published result; the experiments were not run side by side."}
{"SMILES": "COc1cc(-c2cc(-c3ccc(N4CCNCC4)cc3)cnc2C)cc(OC)c1OC", "test": "enzyme activity, inhibitor", "setting": "1 µM", "measurement": "inhibition", "value": "18%"}
{"SMILES": "COc1cc2ncnc(Nc3ccc(Oc4ccccc4)c(C)c3C)c2cc1OC", "test": "enzyme activity, inhibitor", "setting": "1 µM", "measurement": "inhibition", "value": "-4%"}
{"SMILES": "Cc1ccc(-n2nc(C(C)(C)C)cc2NC(=O)Nc2ccc(OCCN3CCOCC3)c3ccccc23)cc1", "test": "enzyme activity, inhibitor", "setting": "10 µM", "measurement": "inhibition", "value": "3%"}
{"SMILES": "Cc1ccc(Nc2nccc(N(C)c3ccc4c(C)n(C)nc4c3)n2)cc1S(N)(=O)=O", "test": "enzyme activity", "setting": "0.5 µM", "measurement": "remaining activity", "value": "96.1%"}
{"SMILES": "COc1ccc2cc(OCC3(C(=O)O)CN(C(=O)c4ccc(F)cc4)C3)ccc2c1", "test": "cell-free assay, competition with immobilised ligand", "setting": "1 µM", "measurement": "remaining binding", "value": "100%"}
{"SMILES": "CCN(CC)c1ccc(C2=NNC(=O)CC2C)cc1[N+](=O)[O-] (stereo not drawn)", "test": "enzyme activity, inhibitor", "setting": "10 µM", "measurement": "remaining activity", "value": "108%"}
{"SMILES": "CCCCNc1ncc2c(-c3ccc(F)cc3)nn(C[C@H]3CC[C@H](N)CC3)c2n1", "test": "target engagement in cells, inhibitor, chemoproteomics", "setting": "20 mM", "measurement": "inhibition", "value": "-5.8%"}
{"SMILES": "CO[C@@H](C)c1c(Nc2ccc([C@@H](N(C)C(=O)C3CCS(=O)(=O)CC3)C(F)(F)F)cc2)cnc2cc(Cl)nn12", "test": "cell-free assay, competition with immobilised ligand", "setting": "1 µM", "measurement": "remaining binding", "value": "76%"}
{"SMILES": "Cc1ccc(NC(=O)c2ccc(C)c(C(F)(F)F)c2)cc1C#Cc1nn(C2CCC(O)CC2)c2ncnc(N)c12 (stereo not drawn)", "test": "cell-free assay", "setting": "10 µM", "measurement": "remaining signal", "value": "91%"}
{"SMILES": "Nc1ncnc2occ(-c3ccc(NC(=O)Nc4cc(C(F)(F)F)ccc4F)cc3)c12", "test": "cell-free assay", "setting": "20 µM", "measurement": "remaining signal", "value": "6.8%"}
{"SMILES": "CN1CC(Oc2cnc(C#N)cc2-c2ccn3nc(NC(=O)C4CC4)cc3c2)C1", "test": "enzyme activity, inhibitor", "setting": "1 µM", "measurement": "inhibition", "value": "-8%"}
{"SMILES": "Cc1ccc(C(=O)Nc2ccc(CN3CCN(C)CC3)c(C(F)(F)F)c2)cc1C#Cc1cnc2cccnn12", "test": "enzyme activity", "setting": "23.5 nM", "measurement": "remaining activity", "value": "85%"}
{"SMILES": "CC(C)(C)c1nc2c(s1)c1nc(N)ncc1c1ccc(NS(=O)(=O)c3c(F)cccc3F)c(F)c12", "test": "enzyme activity, inhibitor, radiometric", "setting": "1 µM", "measurement": "remaining activity", "value": "91%"}
{"SMILES": "O=C(Nc1cnc(Oc2ccc(F)cc2)nc1)N1CCc2ncccc2[C@@H]1c1ccc(F)cc1", "test": "cell-free assay, competition with immobilised ligand", "setting": "1 µM", "measurement": "remaining binding", "value": "98%"}
{"SMILES": "COc1cccc2c(NCc3ccccc3)nc(-n3c(N)nc4ccccc43)nc12", "test": "target engagement in cells, inhibitor, chemoproteomics", "setting": "20 mM", "measurement": "inhibition", "value": "-13.3%"}
{"SMILES": "CC(C)(O)c1cncc(-c2nc3ccc(F)cc3n2C2CC2)c1", "test": "cell-free assay, competition with immobilised ligand", "setting": "1 µM", "measurement": "remaining binding", "value": "89%"}
{"SMILES": "CCN(CC)CCNC(=O)c1c(C)[nH]c(/C=C2\\C(=O)Nc3ccc(F)cc32)c1C", "test": "enzyme activity, inhibitor", "setting": "0.3 µM", "measurement": "inhibition", "value": "3%"}
{"SMILES": "CC/C(=N\\NC(=O)NCc1cccc(O)c1)c1ccc(O)c(C)c1O", "test": "enzyme activity, inhibitor", "setting": "0.1 µM", "measurement": "inhibition", "value": "15.8%"}
{"SMILES": "CCS(=O)(=O)c1cc2cc(C[C@@](O)(CC(C)(C)c3ccc(F)cc3C(N)=O)C(F)(F)F)[nH]c2cn1", "test": "cell-free assay, competition with immobilised ligand", "setting": "1 µM", "measurement": "remaining binding", "value": "100%"}
{"SMILES": "CNCc1ccc(-c2cc(-c3nc(-c4ccc(S(=O)(=O)C(C)C)cc4)cnc3N)on2)cc1", "test": "enzyme activity, inhibitor", "setting": "0.4 µM", "measurement": "inhibition", "value": "0%"}
{"SMILES": "N#CCCc1ccc2c(c1)-c1[nH]c3ccc([N+](=O)[O-])cc3c1CC(=O)N2", "test": "cell-free assay", "setting": "0.5 µM", "measurement": "remaining signal", "value": "65.3%"}
{"SMILES": "CCC(=O)N[C@@H]1CC[C@H](C(=O)N(C)c2ccc(-c3nc4ccccc4o3)cc2)C1", "test": "cell-free assay, competition with immobilised ligand", "setting": "1 µM", "measurement": "remaining binding", "value": "84%"}
{"SMILES": "CN(C)C1CCN(CC#Cc2nn(C3CCCC3)c3nc(NCc4ccccc4)ncc23)C1 (stereo not drawn)", "test": "enzyme activity, inhibitor, FRET", "setting": "0.1 µM", "measurement": "inhibition", "value": "9%"}
{"SMILES": "C[C@H](c1cccc(C#N)c1)n1cc(Cl)cc(C(N)=O)c1=N", "test": "cell-free assay, competition with immobilised ligand", "setting": "1 µM", "measurement": "remaining binding", "value": "100%"}
{"SMILES": "O=C(Nc1cnn(-c2csc(C(=O)NC3COC3)c2)c1)Nc1ccccc1Cl", "test": "enzyme activity, inhibitor", "setting": "5 µM", "measurement": "remaining activity", "value": "95.5%"}
{"SMILES": "COc1cc(-c2cn(C3CCc4c(F)cccc4N(CC(F)(F)F)C3=O)nn2)ccc1-n1cnc(C)c1 (stereo not drawn)", "test": "cell-free assay, competition with immobilised ligand", "setting": "1 µM", "measurement": "remaining binding", "value": "100%"}
{"SMILES": "CNC(=O)c1cc(Oc2ccc(NC(=O)Nc3ccc(Cl)c(C(F)(F)F)c3)cc2)ccn1", "test": "enzyme activity, inhibitor", "setting": "10 µM", "measurement": "inhibition", "value": "9%"}
